Bioassay records: PubChem BioAssay, several laboratories
BB579 growth dn: growth inhibitors of yeast BB579 in restrictive medium, primary screen, yeast lifespan-shortening project, S. cerevisiae; OD615, 48 h; inhibition, % at 10 µM; AID 804, 2007; hit rate 0.51% among 140,000;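 active = inhibition above a set limit, 3 SD over the mean compound inhibition, cut at about 44% in these data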
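controls = amphotericin B 10 µg/mL, positive | assay system = DeaD yeast strain BB579 | schedule = 48 h compound exposure at 30 °C after 4 h preincubation | detection = OD615 turbidity measurement | medium = restrictive CSMM-D medium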
S1P3 antag: S1P3 receptor antagonists, primary screen, cell-based; hit rate 0.27% among 170,000; Sphingosine 1-phosphate receptor 3 (Homo sapiens), Q99500; inhibition, % at 4.98 µM; CHO S1P3 NFAT-BLA reporter, FRET fluorescence, antagonist mode;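 active = inhibition above the plate cutoff, the mean inhibition of test wells on that plate plus 3 SD, cut at about 28% in these data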;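 note: cells challenged with S1P at its EC80 of 0.8 µM; blue over green emission ratio from cleaved BLA substrate after 4 h stimulation; 0% = S1P-stimulated wells and 100% = unstimulated DMSO-only wells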
Target sequence (Q99500 whole entry, looked up): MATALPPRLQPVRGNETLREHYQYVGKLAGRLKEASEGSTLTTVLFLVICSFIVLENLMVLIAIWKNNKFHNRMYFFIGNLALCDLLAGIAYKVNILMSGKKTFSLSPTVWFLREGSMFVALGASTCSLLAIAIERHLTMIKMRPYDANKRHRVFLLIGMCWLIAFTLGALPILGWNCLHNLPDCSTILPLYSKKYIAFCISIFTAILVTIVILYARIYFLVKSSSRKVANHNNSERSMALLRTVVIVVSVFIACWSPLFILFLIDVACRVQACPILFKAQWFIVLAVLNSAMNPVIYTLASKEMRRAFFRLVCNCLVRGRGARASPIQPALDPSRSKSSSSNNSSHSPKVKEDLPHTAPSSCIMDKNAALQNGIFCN
Yeast life ext: compounds extending yeast replicative lifespan, primary screen, S. cerevisiae, OD615 | S. cerevisiae growth with nicotinamide; deaD strain in restrictive glucose medium | AID 775, 2007 | inhibition of the nicotinamide effect, % at 10 µM | hit rate 0.68% among 130,000;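 active = inhibition above a set limit, placed 3 SD over the median of all compounds, cut at about 26% in these data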;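 note: 0% = nicotinamide-treated wells and 100% = cells grown without nicotinamide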
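Measured by: optical density (absorbance) at 615 nm; System: modified budding yeast, DeaD strain; Medium: restrictive CSMM-D dextrose medium; Timing: 4 h preincubation then 48 h treatment at 30 °C.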
* marks the source's active call; other numbers are inactive results. Only some compounds are listed: those with a hit (about 0.98% of all), similar ones and a draw of the others.

What do the screens show for `O=C(Nc1ccc(N2CCOCC2)cc1)c1ccc2nc(-c3ccco3)c(-c3ccco3)nc2c1`?
BB579 growth dn: -27; S1P3 antag: 30; Yeast life ext: -19

Results for COc1cc(/C=c2\sc3nc(-c4ccncc4)nn3c2=O)ccc1OC(C)=O ?
BB579 growth dn: -39; S1P3 antag: -28; Yeast life ext: 33*

How did CC(C)c1noc2ncc(C(=O)c3cc(Cl)cc(Cl)c3O)cc12 do in these assays?
BB579 growth dn: -22; Yeast life ext: 64*

How did S=C(c1ccc(Cl)cc1)N1CCN(Cc2ccccc2)CC1 do in these assays?
S1P3 antag: -2

What do the screens show for `COc1ccc(Cn2nnnc2CN2CCc3ccccc32)cc1`?
BB579 growth dn: -74; S1P3 antag: -22; Yeast life ext: 1

Results for O=C(/C=C/Sc1ccccc1)c1ccccc1 ?
BB579 growth dn: -72; Yeast life ext: 25

What do the screens show for `COCCCN(C(=S)Nc1cc(Cl)cc(Cl)c1)C(C)c1ccncc1` (stereo unspecified)?
BB579 growth dn: -36; S1P3 antag: 8; Yeast life ext: 41*

What do the screens show for `O=C1CCC([N+](=O)[O-])C(c2ccc(Cl)cc2Cl)N1` (stereo unspecified)?
BB579 growth dn: -3; Yeast life ext: -1

How did Cc1cc(=O)[nH]c(SCC(=O)Nc2ccc(Br)cn2)n1 do in these assays?
BB579 growth dn: -40; S1P3 antag: -33; Yeast life ext: -11

How did CCC(C)/C(C)=N/NC(=O)c1ccc(COc2ccc(Cl)c(C)c2)cc1 (stereo unspecified) do in these assays?
BB579 growth dn: 97*; S1P3 antag: 13; Yeast life ext: -8

How did CN(C)c1ccc(-n2cccc2/C=C/[N+](=O)[O-])cc1 do in these assays?
S1P3 antag: 2

How did C/C(=N\Nc1ccc([N+](=O)[O-])cc1)c1ccc(N)cc1 do in these assays?
BB579 growth dn: 97*; S1P3 antag: 4; Yeast life ext: -10

How did COc1ccccc1-c1cc(C(F)(F)F)nc(S(C)(=O)=O)n1 do in these assays?
BB579 growth dn: -1; Yeast life ext: 38

How did COc1ccccc1N1CCN(Cc2cc(Br)c(O)c3ncccc23)CC1 do in these assays?
BB579 growth dn: 97*; S1P3 antag: 16; Yeast life ext: -16

What do the screens show for `O=C(Cc1cccc2ccccc12)Nc1ccc(OC(F)F)c(Cl)c1`?
BB579 growth dn: -43; S1P3 antag: 6; Yeast life ext: 4

How did CCOC(=O)c1c(C)oc2c1c(C(c1cccnc1)N1CCOCC1)c(O)c1ccccc12 (stereo unspecified) do in these assays?
BB579 growth dn: -16; Yeast life ext: 40*

How did COc1ccc(C(=O)NCC(=O)OCC(=O)N2CCN(S(=O)(=O)c3ccccc3)CC2)cc1 do in these assays?
BB579 growth dn: -21; S1P3 antag: 15; Yeast life ext: 7

What do the screens show for `O=C(Nc1nc(-c2ccccc2)cs1)c1ccccc1NS(=O)(=O)c1ccc(F)cc1`?
BB579 growth dn: -19; S1P3 antag: 23; Yeast life ext: 12

Results for OCc1ccc(O)c2ncccc12 ?
BB579 growth dn: 96*; Yeast life ext: -21

Results for COC(=O)C1C(c2ccccc2)C(C(=O)N2CCN(C)CC2)C1c1ccccc1 (stereo unspecified) ?
BB579 growth dn: 11; S1P3 antag: 8; Yeast life ext: -8

How did COC(=O)C(C)(C)ONC(=O)Nc1ccccc1Br do in these assays?
BB579 growth dn: -4; S1P3 antag: 8; Yeast life ext: -5

What do the screens show for `Cc1ccc(NC(=O)CSc2nc3c(c(=O)[nH]2)CN(Cc2ccc(F)cc2)CC3)cc1C`?
BB579 growth dn: 2; S1P3 antag: -2; Yeast life ext: 9

Results for Cc1nnc(SC(C)C#N)n1-c1ccccc1 (stereo unspecified) ?
S1P3 antag: -5

What do the screens show for `CCOc1ccc(N=Cc2c(O)cc(C)oc2=O)cc1`?
BB579 growth dn: 40; S1P3 antag: 23; Yeast life ext: -8

What do the screens show for `CCN(CC)C(=O)CSc1nc(N)c(C#N)c(-c2cccs2)c1C#N`?
BB579 growth dn: -37

Results for Cc1ccc(N2NC(=O)/C(=C\c3cc4c(cc3[N+](=O)[O-])OCO4)C2=O)cc1C ?
BB579 growth dn: -46; S1P3 antag: 1; Yeast life ext: 49*

Results for COC(=O)C1=C(N)Oc2cc(N(C)C)ccc2C1c1ccccc1OC (stereo unspecified) ?
BB579 growth dn: -45; S1P3 antag: 60*; Yeast life ext: 18

What do the screens show for `COc1ccc(N2CCN(C(=O)CCCn3c(=O)[nH]c4cc(Cl)ccc4c3=O)CC2)cc1`?
BB579 growth dn: -25; Yeast life ext: -1

Results for COc1ccc(N(CC(=O)N/N=C/c2ccco2)S(=O)(=O)c2ccccc2)cc1 ?
BB579 growth dn: 1; Yeast life ext: 0

What do the screens show for `O=[N+]([O-])c1cc(-c2n(-c3ccccn3)c3ccccc3[n+]2-c2ccccn2)ccc1Cl`?
S1P3 antag: -13

How did Oc1ccccc1C=NC1=NN(c2cccc(C(F)(F)F)c2)CC1 do in these assays?
BB579 growth dn: -21

What do the screens show for `Cc1ccc(C(=O)NC(=S)Nc2cccc(NC(=O)c3ccccc3)c2)cc1[N+](=O)[O-]`?
BB579 growth dn: -9; S1P3 antag: -7; Yeast life ext: -3

How did COc1ccc(N2C(=O)CC(N3CCN(S(=O)(=O)c4cc(C)ccc4C)CC3)C2=O)cc1 (stereo unspecified) do in these assays?
S1P3 antag: -16

How did CCCNC(=S)Nc1ccc(Oc2ccccc2)cc1 do in these assays?
BB579 growth dn: -3; Yeast life ext: -11

Results for Cc1nc2ccccc2c2c1C(=O)N(C(C)C)C2=O ?
BB579 growth dn: -61; S1P3 antag: 31; Yeast life ext: -10

Results for CCOc1ccc(S(=O)(=O)NCc2ccncc2)cc1 ?
BB579 growth dn: -51; Yeast life ext: -7

How did Cc1ccc(NC(=S)NNC(=O)C2CC2c2ccc(C)cc2)cc1 (stereo unspecified) do in these assays?
BB579 growth dn: -16

How did O=C(/C=C(\O)c1ccc(Cl)cc1)C(=O)NNC(=O)C(O)(c1ccccc1)c1ccccc1 do in these assays?
BB579 growth dn: -32; Yeast life ext: 62*

Results for C=CCN(CC=C)S(=O)(=O)c1ccc2nc(NC(=O)C(C)C)sc2c1 ?
BB579 growth dn: -41; S1P3 antag: 21; Yeast life ext: 76*

How did COC(=O)c1sc(OC)cc1OCc1ccc(C)cc1 do in these assays?
BB579 growth dn: 24; Yeast life ext: -3

Results for CCS(=O)(=O)n1nc(-c2ccc(Cl)cc2)nc1SCc1ccccc1 ?
BB579 growth dn: 75*

What do the screens show for `CCC(=O)/C=C1/Sc2ccccc2N1CC`?
BB579 growth dn: -3

How did Cc1nc2c(Br)c3nc(C(F)(F)F)[nH]c3c(Br)c2[nH]1 do in these assays?
BB579 growth dn: -22; S1P3 antag: -22; Yeast life ext: -11
